pIC50: −log10 of the molar value. The source made the active and inactive calls. The calls are words filed in the database; no cut-off is given here.
Experiments:
[1] = system: MV4-11; assay: Cell cycle arrest in human MV4-11 cells assessed as accumulation at G0/G1 phase at 5 nM after 24 hrs by propidium iodide/RNase staining-based FACS analysis (reference value: 44.79%); assay type: functional
[2] = target: T1, Serine/threonine-protein kinase mTOR (Homo sapiens, UniProt P42345); assay: Inhibition of mTOR in human MV4-11 cells assessed as decrease in Akt phosphorylation at S473 residues at 0.01 to 10 uM after 24 hrs by Western blot analysis; assay type: cell-based
In short: (§1)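 Treatment of MV4-11 cells lasted 24 h at 0.01, 0.1, 1 and 10 μM. Lysis in RIPA buffer and BCA quantitation, then 30 μg protein by SDS-PAGE, PVDF transfer, 5% milk block, primary antibody overnight at 4 °C, HRP secondary 1 h and ECL detection. p-p70S6K (T389), p-4EBP1 (S65), p-Akt (S473) and p-ERK were probed.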

[3] = system: MM1.S; assay: Induction of apoptosis in human MM1S cells assessed as late apoptotic cells at 80 nM after 48 hrs by Annexin V-FITC/propidium iodide staining-based flow cytometric analysis (reference value: 0.42%); assay type: functional
[4] = target: T1, Serine/threonine-protein kinase mTOR; assay: Inhibition of human recombinant mTOR expressed in mammalian expression system assessed as residual activity at 1 uM
In short: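 Radiometric kinase panel (99 kinases) run at 1 μM inhibitor in duplicate with [γ-33P]ATP, kinase-specific buffer and substrate at room temperature. The reaction was started with Mg/ATP and stopped with 0.5% phosphoric acid, then spotted on P30 filtermat, washed and scintillation counted. Results are expressed as % remaining activity versus DMSO control.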

[5] = system: MV4-11; assay: Cell cycle arrest in human MV4-11 cells assessed as accumulation at G2/M phase at 10 nM after 24 hrs by propidium iodide/RNase staining-based FACS analysis (reference value: 18.79%); assay type: functional
[6] = Toxicity against NOD/SCID mouse xenografted with human MV4-11 cells assessed as mouse survival at 10 mg/kg, iv administered every 2 days for 6 days; assay type: organism-based; details: in vivo
In short: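 MV4-11 cells (10^7 in 100 μL serum-free IMDM) were injected s.c. into the right flank of female NOD/SCID mice aged 5-6 weeks. Groups of 6 were randomised at 100-200 mm3. Dosing was i.v. every 2 days in physiological saline containing 2.5% DMSO and 10% cyclodextrin, pH 9. Tumours were measured by caliper every 2 days. Survivors were counted.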

[7] = system: MV4-11; assay: Cell cycle arrest in human MV4-11 cells assessed as accumulation at S phase at 2.5 nM after 24 hrs by propidium iodide/RNase staining-based FACS analysis (reference value: 36.42%); assay type: functional
[8] = system: MV4-11; assay: Induction of apoptosis in human MV4-11 cells assessed as viable cells at 40 nM after 48 hrs by Annexin V-FITC/propidium iodide staining-based flow cytometric analysis (reference value: 84.1%); assay type: functional; details: MV4-11, 48 h, read-out: Activity
[9] = system: MV4-11; assay: Induction of apoptosis in human MV4-11 cells assessed as early apoptotic cells at 320 nM after 48 hrs by Annexin V-FITC/propidium iodide staining-based flow cytometric analysis (reference value: 10.7%); assay type: functional
[10] = system: MV4-11; assay: Induction of apoptosis in human MV4-11 cells assessed as viable cells at 160 nM after 48 hrs by Annexin V-FITC/propidium iodide staining-based flow cytometric analysis (reference value: 84.1%); assay type: functional; details: MV4-11, 48 h, read-out: Activity
[11] = target: Polyamine deacetylase HDAC10 (Homo sapiens, UniProt Q969S8); assay: Inhibition of recombinant full length N-terminal FLAG-tagged human HDAC10 expressed in baculovirus infected sf9 cells using Ac-peptide-AMC as substrate preincubated for 15 mins followed by substrate addition and measured after 1 hr by fluorescence assay
[12] = system: MM1.S; assay: Induction of apoptosis in human MM1S cells assessed as early apoptotic cells at 20 nM after 48 hrs by Annexin V-FITC/propidium iodide staining-based flow cytometric analysis (reference value: 0.38%); assay type: functional
[13] = system: MV4-11; assay: Cell cycle arrest in human MV4-11 cells assessed as accumulation at G0/G1 phase at 2.5 nM after 24 hrs by propidium iodide/RNase staining-based FACS analysis (reference value: 44.79%); assay type: functional
[14] = system: MV4-11; assay: Induction of apoptosis in human MV4-11 cells assessed as early apoptotic cells at 160 nM after 48 hrs by Annexin V-FITC/propidium iodide staining-based flow cytometric analysis (reference value: 10.7%); assay type: functional
[15] = system: OCI-AML-3; assay: Antiproliferative activity against human OCI-AML3 cells after 72 hrs by MTT assay; assay type: functional, cell-based; details: OCI-AML-3, 72 h
[16] = system: MM1.S; assay: Induction of apoptosis in human MM1S cells assessed as late apoptotic cells at 40 nM after 48 hrs by Annexin V-FITC/propidium iodide staining-based flow cytometric analysis (reference value: 0.42%); assay type: functional
[17] = Toxicity against NOD/SCID mouse xenografted with human MM1S cells assessed as mouse survival at 20 mg/kg, iv administered every 2 days for 5 days; assay type: organism-based; details: in vivo
In short: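 Female NOD/SCID mice, 5-6 weeks old, received 10^7 MM1S cells in 100 μL serum-free RPMI 1640 s.c. into the right flank. At 100-200 mm3 tumours they were randomised, 6 mice per group. Tumours were measured by caliper every 2 days. At the end, tumours were excised and weighed. Survivors are reported per group.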

[18] = system: MM1.S; assay: Induction of apoptosis in human MM1S cells assessed as viable cells at 320 nM after 48 hrs by Annexin V-FITC/propidium iodide staining-based flow cytometric analysis (reference value: 98.9%); assay type: functional; details: read-out: Activity
[19] = target: T1, Serine/threonine-protein kinase mTOR; assay: Inhibition of mTOR in human MV4-11 cells assessed as decrease in p70S6K phosphorylation at Thr 389 residues at 0.01 to 10 uM after 24 hrs by Western blot analysis; assay type: cell-based; in short: as §1
[20] = system: MM1.S; assay: Induction of apoptosis in human MM1S cells assessed as late apoptotic cells at 320 nM after 48 hrs by Annexin V-FITC/propidium iodide staining-based flow cytometric analysis (reference value: 0.42%); assay type: functional
[21] = system: MV4-11; assay: Induction of apoptosis in human MV4-11 cells assessed as late apoptotic cells at 160 nM after 48 hrs by Annexin V-FITC/propidium iodide staining-based flow cytometric analysis (reference value: 5.03%); assay type: functional
[22] = target: Histone deacetylase 8 (Homo sapiens, UniProt Q9BY41); assay: Inhibition of recombinant full length C-terminal His-tagged human HDAC8 expressed in baculovirus expression system using Ac-peptide-AMC as substrate preincubated for 15 mins followed by substrate addition and measured after 1 hr by fluorescence assay
[23] = system: MM1.S; assay: Antitumor activity against human MM1S cells xenografted in NOD/SCID mouse assessed as tumor growth inhibition at 20 mg/kg, iv administered every 2 days for 5 days and measured every 2 days post last dose by caliper method relative to control; assay type: functional; details: read-out: TGI
In short: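 MM1S xenografts were made with 10^7 cells in 100 μL serum-free RPMI 1640, injected s.c. into the right flank of female NOD/SCID mice aged 5-6 weeks. Mice were randomized at 100-200 mm3, 6 per group. Dosing was i.v. every 2 days in saline with 2.5% DMSO and 10% cyclodextrin at pH 9. Tumours were measured by caliper every 2 days (volume = length × width² × 0.5) and weighed at the end.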

[24] = system: MV4-11; assay: Induction of apoptosis in human MV4-11 cells assessed as early apoptotic cells at 10 nM after 48 hrs by Annexin V-FITC/propidium iodide staining-based flow cytometric analysis (reference value: 10.7%); assay type: functional

Chain of Polyamine deacetylase HDAC10 (Q969S8 whole entry): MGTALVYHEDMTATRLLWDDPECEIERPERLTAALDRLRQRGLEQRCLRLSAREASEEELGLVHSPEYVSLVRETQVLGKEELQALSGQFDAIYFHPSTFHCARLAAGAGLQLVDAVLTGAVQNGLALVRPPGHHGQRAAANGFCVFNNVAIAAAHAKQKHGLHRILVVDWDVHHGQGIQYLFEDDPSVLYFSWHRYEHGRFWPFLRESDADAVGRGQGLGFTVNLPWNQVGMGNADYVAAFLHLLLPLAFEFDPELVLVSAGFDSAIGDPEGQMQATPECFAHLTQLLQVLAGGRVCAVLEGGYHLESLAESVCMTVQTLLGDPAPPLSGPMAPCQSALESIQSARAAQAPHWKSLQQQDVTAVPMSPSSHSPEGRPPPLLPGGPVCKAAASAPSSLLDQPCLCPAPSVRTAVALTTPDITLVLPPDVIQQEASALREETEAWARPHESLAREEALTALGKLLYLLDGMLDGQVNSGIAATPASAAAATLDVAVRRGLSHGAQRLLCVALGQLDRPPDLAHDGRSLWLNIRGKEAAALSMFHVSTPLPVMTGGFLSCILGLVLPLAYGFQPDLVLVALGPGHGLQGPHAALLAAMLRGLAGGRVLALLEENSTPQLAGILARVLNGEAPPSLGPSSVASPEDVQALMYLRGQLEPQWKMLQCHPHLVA
Chain of Histone deacetylase 8 (Q9BY41 whole entry): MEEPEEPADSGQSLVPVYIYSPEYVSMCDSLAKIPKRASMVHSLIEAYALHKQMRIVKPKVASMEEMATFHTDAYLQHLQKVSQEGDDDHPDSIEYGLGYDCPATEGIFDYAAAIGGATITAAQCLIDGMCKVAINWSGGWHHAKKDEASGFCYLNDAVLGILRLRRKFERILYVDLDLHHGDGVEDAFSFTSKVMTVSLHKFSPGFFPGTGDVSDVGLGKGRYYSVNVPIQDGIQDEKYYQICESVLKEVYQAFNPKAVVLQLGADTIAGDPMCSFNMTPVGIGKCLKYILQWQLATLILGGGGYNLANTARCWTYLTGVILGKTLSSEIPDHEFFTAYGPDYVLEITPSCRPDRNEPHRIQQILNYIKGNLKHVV

C[C@@H]1CN(C(=O)Nc2ccc(-c3nc(N4CCOCC4)c4cnn(CCCCCCC(=O)NO)c4n3)cc2)CCO1
Activity [1]: 64.69% | inhibition [2]: Active | Activity [3]: 40.5% | inhibition [4]: Active | Activity [5]: 11.11% | Activity [6]: Non-Toxic | Activity [7]: 33.77% | viability at 0.04 µM [8]: 2.99% | Activity [9]: 27.5% | viability at 0.16 µM [10]: 2.29% | pIC50 [11]: 9.24 | Activity [12]: 1.61% | Activity [13]: 48.03% | Activity [14]: 34.7% | pIC50 [15]: 8.00 | Activity [16]: 23% | Activity [17]: Non-Toxic | viability at 0.32 µM [18]: 3.68% | inhibition [19]: Active | Activity [20]: 62% | Activity [21]: 61.9% | pIC50 [22]: 8.89 | inhibition in vivo at 20 mg/kg [23]: 72.5% | Activity [24]: 14.8%

Source: ChEMBL document CHEMBL4411315, “Discovery of Novel Dual Histone Deacetylase and Mammalian Target of Rapamycin Target Inhibitors as a Promising Strategy for Cancer Therapy” (J Med Chem, 2019)
